ChEMBL document CHEMBL1147479, “Synthesis and biological evaluation of benzimidazole-4,7-diones that inhibit vascular smooth muscle cell proliferation” (Bioorg Med Chem Lett, 2004)
pIC50: −log10 of the molar value.

Organism: Rattus norvegicus
Assay: Inhibitory activity against the PDGF-induced proliferation of rat aortic smooth muscle cell (RAoSMC)
Assay type: functional, organism-based
Method in brief: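 Smooth muscle cells isolated from rat thoracic aorta, kept in DMEM with 10% FBS. Seeded in triplicate at 1×10³ cells/well and grown 24 h, then starved in 0.2% FBS for 72 h. Treated for 48 h in DMEM with PDGF (5 ng/mL) and 5% FBS. Proliferation read by WST-1 uptake (colorimetric); IC50 derived by comparison with mycophenolic acid standard.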

| SMILES | pIC50 |
| --- | --- |
| O=C1C(Cl)=C(Nc2ccccc2)C(=O)c2[nH]cnc21 | 5.26 |
| O=C1C(Cl)=C(Nc2cccc(Br)c2)C(=O)c2[nH]cnc21 | 5.80 |
| O=C1C(Br)=C(Nc2ccc(F)cc2)C(=O)c2[nH]cnc21 | 6.00 |
| O=C1C(Br)=C(Nc2cccc(I)c2)C(=O)c2[nH]cnc21 | 5.60 |
| Cc1nc2c([nH]1)C(=O)/C(=N/c1ccc(F)c(F)c1F)C(Cl)=C2O | 5.96 |
| COc1ccc(OC)c2[nH]cnc12 | < 4.00 |
| Cc1nc2c([nH]1)C(=O)/C(=N/c1ccccc1)C(Cl)=C2O | 6.10 |
| Cc1ccc(NC2=C(Br)C(=O)c3nc[nH]c3C2=O)cc1 | 6.00 |
| Cc1nc2c([nH]1)C(=O)/C(=N/c1cccc(Br)c1)C(Cl)=C2O | 6.00 |
| Cc1nc2c([nH]1)C(=O)/C(=N/c1ccc(F)cc1)C(Cl)=C2O | 5.52 |
| O=C1C(Cl)=C(Nc2ccccc2)C(=O)c2[nH]c(C(F)(F)F)nc21 | 4.30 |
| Cc1nc2c([nH]1)C(=O)/C(=N/c1cccc(Cl)c1)C(Cl)=C2O | 6.05 |
| O=C1C(Cl)=C(Nc2cccc(Cl)c2)C(=O)c2[nH]cnc21 | 5.85 |
| O=C1C(Cl)=C(Nc2cccc(I)c2)C(=O)c2[nH]cnc21 | 5.89 |
| O=C1C(Br)=C(Nc2ccc(Cl)cc2)C(=O)c2[nH]cnc21 | 5.40 |
| O=C1C(Br)=C(Nc2ccccc2)C(=O)c2[nH]cnc21 | 5.96 |
| O=C1C(Cl)=C(Nc2ccc(I)cc2)C(=O)c2[nH]c(C(F)(F)F)nc21 | 4.60 |
| O=C1C(Cl)=C(Nc2ccc(Cl)cc2)C(=O)c2[nH]c(C(F)(F)F)nc21 | 4.82 |

| SMILES | pIC50 |
| --- | --- |
| Cc1ccc(NC2=C(Cl)C(=O)c3nc(C(F)(F)F)[nH]c3C2=O)cc1 | 4.40 |
| COc1ccc(OC)c2[nH]c(C)nc12 | < 4.00 |
| O=C1C(Cl)=C(Nc2ccc(I)cc2)C(=O)c2[nH]cnc21 | 5.89 |
| O=C1C(Cl)=C(Nc2ccc(F)cc2)C(=O)c2[nH]c(C(F)(F)F)nc21 | 4.92 |
| Cc1nc2c([nH]1)C(=O)/C(=N/c1ccc(I)cc1)C(Cl)=C2O | 6.00 |
| O=C1C(Cl)=C(Nc2ccc(F)cc2)C(=O)c2[nH]cnc21 | 5.92 |
| Cc1nc2c([nH]1)C(=O)/C(=N/c1ccc(F)cc1F)C(Cl)=C2O | 5.92 |
| Cc1ccc(NC2=C(Cl)C(=O)c3nc[nH]c3C2=O)cc1 | 5.85 |
| O=C1C(Cl)=C(Nc2ccc(C(F)(F)F)cc2)C(=O)c2[nH]cnc21 | 5.60 |
| O=C1C(Cl)=C(Nc2ccc(C(F)(F)F)cc2)C(=O)c2[nH]c(C(F)(F)F)nc21 | 4.70 |
| Cc1ccc(NC2=C(Cl)C(=O)c3nc(C)[nH]c3C2=O)cc1 | 6.10 |
| Cc1nc2c([nH]1)C(=O)/C(=N/c1ccc(Cl)cc1)C(Cl)=C2O | 5.55 |
| O=C1C(Cl)=C(Nc2ccc(F)c(F)c2)C(=O)c2[nH]cnc21 | 5.96 |
| Cc1nc2c([nH]1)C(=O)/C(=N/c1ccc(Cl)cc1Cl)C(Cl)=C2O | 6.10 |
| O=C1C(Br)=C(Nc2ccc(C(F)(F)F)cc2)C(=O)c2[nH]cnc21 | 5.51 |
| Cc1nc2c([nH]1)C(=O)/C(=N/c1cccc(Cl)c1Cl)C(Cl)=C2O | 6.22 |
| Cc1nc2c([nH]1)C(=O)/C(=N/c1ccc(C(F)(F)F)cc1)C(Cl)=C2O | 6.22 |
| COc1c(C)c2c(c(O)c1C/C=C(\C)CCC(=O)O)C(=O)OC2 [MYCOPHENOLIC ACID] | 6.00 |
